Laboratory results as given in ChEMBL document CHEMBL1125823, “2-Phenylindole-linked [2-(aminoalkyl)pyridine]dichloroplatinum(II): complexes with a selective action on estrogen receptor positive mammary tumors” (1991).

Columns and labels:
MCF7 [1] = assay: Effect on Estrogen receptor positive MCF-7 human breast cancer cell proliferation at 1x10E-6M (control = 62.3+/-8.8); assay type: functional
How it was run: (§1)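 MCF-7 cells were kept in MEM with 5% charcoal-treated newborn calf serum and phenol red for 2 weeks, then about 2×10^4 cells were plated per well. Compounds in 0.1% DMF were added 2 days later and renewed on day 4; DMF alone served as control. Coulter cell counts were taken on day 5; mean of six dishes ± SD; % T/C.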

MCF7 [2] = assay: Effect on [3H]thymidine incorporation into estrogen receptor positive MCF-7 human breast cancer cells at 5x10E-6M; assay type: functional
How it was run: (§2)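 MCF-7 cells in improved MEM with glutamine, gentamycin and 5% newborn calf serum, switched to charcoal-treated serum two weeks ahead; phenol red present; 37 °C, 5% CO2. About 2×10^4 cells plated per well; compound in 0.1% DMF added 2 days later, renewed on day 4; labelled 3 days later with 1 μCi [3H]thymidine per well for 2 h; cpm/dish, mean of six dishes ± SD.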

[3] = molecular target: T1, Estrogen receptor (Mus musculus) (UniProt O08537+P19785); assay: Uterotrophic effect in mice as relative uterine weight(mg) at 250 ug (control = 14.6+/-2.7); assay type: functional, tissue-based
How it was run: (§3)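 Immature mice dosed sc per animal on three consecutive days; vehicle controls. Killed and weighed 24 h after last injection; uteri fixed in Bouin solution 2 h, washed with alcoholic LiCl, dried at 100 °C for 24 h. Relative uterus weight = uterine dry weight (mg)/body weight (g) × 100; mean of 6-10 animals ± SD.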
Target sequence in this assay (P19785 whole entry, looked up, chain 1 of 2): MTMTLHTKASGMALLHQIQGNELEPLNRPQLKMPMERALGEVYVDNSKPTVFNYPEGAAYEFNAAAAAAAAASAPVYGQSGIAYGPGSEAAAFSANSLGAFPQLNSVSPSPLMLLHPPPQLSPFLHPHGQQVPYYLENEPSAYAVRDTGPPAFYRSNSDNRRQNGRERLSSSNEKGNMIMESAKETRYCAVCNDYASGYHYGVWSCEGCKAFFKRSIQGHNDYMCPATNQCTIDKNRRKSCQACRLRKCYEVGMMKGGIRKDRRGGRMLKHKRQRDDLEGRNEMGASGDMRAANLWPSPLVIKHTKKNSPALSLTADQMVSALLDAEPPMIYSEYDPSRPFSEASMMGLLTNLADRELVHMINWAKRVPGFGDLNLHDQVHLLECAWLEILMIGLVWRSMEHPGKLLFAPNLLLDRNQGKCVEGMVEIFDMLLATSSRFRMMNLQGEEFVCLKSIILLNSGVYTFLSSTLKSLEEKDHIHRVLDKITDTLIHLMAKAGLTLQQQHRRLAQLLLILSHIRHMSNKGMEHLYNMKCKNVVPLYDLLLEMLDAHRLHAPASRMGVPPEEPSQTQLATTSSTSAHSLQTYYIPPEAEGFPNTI
Target sequence in this assay (O08537 whole entry, looked up, chain 2 of 2): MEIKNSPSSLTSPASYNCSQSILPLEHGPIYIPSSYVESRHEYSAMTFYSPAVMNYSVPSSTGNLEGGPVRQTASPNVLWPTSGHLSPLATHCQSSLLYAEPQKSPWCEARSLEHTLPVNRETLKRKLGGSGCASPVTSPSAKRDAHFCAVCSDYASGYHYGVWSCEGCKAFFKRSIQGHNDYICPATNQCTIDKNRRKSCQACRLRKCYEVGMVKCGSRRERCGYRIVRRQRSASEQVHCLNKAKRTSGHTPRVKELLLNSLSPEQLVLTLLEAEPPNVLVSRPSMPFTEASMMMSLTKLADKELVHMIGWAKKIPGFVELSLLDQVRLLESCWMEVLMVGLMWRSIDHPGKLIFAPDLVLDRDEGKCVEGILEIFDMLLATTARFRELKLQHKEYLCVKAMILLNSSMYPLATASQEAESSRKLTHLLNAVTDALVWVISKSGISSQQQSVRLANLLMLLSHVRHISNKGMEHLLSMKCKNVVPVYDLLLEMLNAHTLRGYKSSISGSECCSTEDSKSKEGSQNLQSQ

MCF7 [4] = assay: Effect on Estrogen receptor positive MCF-7 human breast cancer cell proliferation at 5x10E-6M; assay type: functional; how it was run: as §1
[5] = molecular target: T1, Estrogen receptor (Mus musculus); assay: Percent inhibition of estrone stimulated uterotrophic effect in mice at 250 ug; assay type: functional
How it was run: (§4)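 Immature mice given test compound per animal sc on three consecutive days together with 0.4 μg estrone/animal/day. Killed 24 h after last injection; uteri fixed in Bouin, dried 100 °C 24 h and weighed. Inhibition = 100 − [(W_S,T − W_V)/(W_S − W_V) × 100] using relative uterus weights; 6-10 animals; Wilcoxon-Mann-Whitney U test.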
Target sequence in this assay (P19785 whole entry, looked up, chain 1 of 2): as the sequence (P19785 whole entry, looked up, chain 1 of 2) above
Target sequence in this assay (O08537 whole entry, looked up, chain 2 of 2): as the sequence (O08537 whole entry, looked up, chain 2 of 2) above

MCF7 [6] = assay: Effect on [3H]thymidine incorporation into estrogen receptor positive MCF-7 human breast cancer cells at 1x10E-6M; assay type: functional
How it was run: (§5)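 MCF-7 cells were grown in MEM with charcoal-treated 5% newborn calf serum and phenol red, then treated with compounds in 0.1% DMF (renewed on day 4) alongside DMF controls. They were labeled 3 days later with 1 µCi [³H]thymidine per well for 2 h, and incorporated radioactivity per dish was measured; mean of six dishes ± SD; % T/C.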

MCF7 [7] = assay: Effect on Estrogen receptor positive MCF-7 human breast cancer cell proliferation at 1x10E-6M; assay type: functional; how it was run: as §1
MCF7 [8] = assay: Effect on Estrogen receptor positive MCF-7 human breast cancer cell proliferation at 5x10E-6M (control = 62.3+/-8.8); assay type: functional; how it was run: as §1
[9] = molecular target: T1, Estrogen receptor (Mus musculus); assay: Uterotrophic effect in mice as relative uterine weight(mg) at 25 ug (control = 14.6+/-2.7); assay type: functional, tissue-based; how it was run: as §3
Target sequence in this assay (P19785 whole entry, looked up, chain 1 of 2): as the sequence (P19785 whole entry, looked up, chain 1 of 2) above
Target sequence in this assay (O08537 whole entry, looked up, chain 2 of 2): as the sequence (O08537 whole entry, looked up, chain 2 of 2) above

[10] = molecular target: T1, Estrogen receptor (Mus musculus); assay: Anti-uterotrophic effect in mice as relative uterine weight(mg) at 250 ug; assay type: functional
How it was run: (§6)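 Immature mice received the compound sc per animal on three consecutive days, alone or with 0.4 µg estrone per animal per day. Uteri were taken 24 h after the last injection, Bouin-fixed, dried at 100 °C for 24 h and weighed. Relative uterus weight = dry weight (mg)/body weight (g) × 100; mean of 6-10 animals ± SD; Mann-Whitney U test.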
Target sequence in this assay (P19785 whole entry, looked up, chain 1 of 2): as the sequence (P19785 whole entry, looked up, chain 1 of 2) above
Target sequence in this assay (O08537 whole entry, looked up, chain 2 of 2): as the sequence (O08537 whole entry, looked up, chain 2 of 2) above

MCF7 [11] = assay: Effect on [3H]thymidine incorporation into estrogen receptor positive MCF-7 human breast cancer cells at 1x10E-6M (control = 43.4+/-1.8); assay type: functional; how it was run: as §5
MCF7 [12] = assay: Effect on [3H]thymidine incorporation into estrogen receptor positive MCF-7 human breast cancer cells at 5x10E-6M (control = 43.4+/-1.8); assay type: functional; how it was run: as §2
MCF7 [13] = assay: Effect on Estrogen receptor positive MCF-7 human breast cancer cell proliferation at 5x10E-6M (control = 66.9+/-7.0); assay type: functional; how it was run: as §1
[14] = molecular target: T1, Estrogen receptor (Mus musculus); assay: Percent inhibition of estrone stimulated uterotrophic effect in mice at 150 ug; assay type: functional; how it was run: as §4
Target sequence in this assay (O08537 whole entry, looked up): as the sequence (O08537 whole entry, looked up, chain 2 of 2) above
Target sequence in this assay (P19785 whole entry, looked up): as the sequence (P19785 whole entry, looked up, chain 1 of 2) above

MCF7 [15] = assay: Effect on [3H]thymidine incorporation into estrogen receptor positive MCF-7 human breast cancer cells at 1*10^-6 M (control = 28.2+/-3.0); assay type: functional; how it was run: as §5
MCF7 [16] = assay: Effect on Estrogen receptor positive MCF-7 human breast cancer cell proliferation at 1x10E-6M (control = 66.9+/-7.0); assay type: functional; how it was run: as §1
[17] = molecular target: T1, Estrogen receptor (Mus musculus); assay: Percent inhibition of estrone stimulated uterotrophic effect in mice at 15 ug; assay type: functional; how it was run: as §4
Target sequence in this assay (O08537 whole entry, looked up): as the sequence (O08537 whole entry, looked up, chain 2 of 2) above
Target sequence in this assay (P19785 whole entry, looked up): as the sequence (P19785 whole entry, looked up, chain 1 of 2) above

[18] = molecular target: T1, Estrogen receptor (Mus musculus); assay: Anti-uterotrophic effect in mice as relative uterine weight(mg) at 150 ug; assay type: functional; how it was run: as §6
Target sequence in this assay (O08537 whole entry, looked up): as the sequence (O08537 whole entry, looked up, chain 2 of 2) above
Target sequence in this assay (P19785 whole entry, looked up): as the sequence (P19785 whole entry, looked up, chain 1 of 2) above

[19] = molecular target: T1, Estrogen receptor (Mus musculus); assay: Uterotrophic effect in mice as relative uterine weight(mg) at 150 ug (control = 12.3+/-3.7); assay type: functional, tissue-based; how it was run: as §3
Target sequence in this assay (O08537 whole entry, looked up): as the sequence (O08537 whole entry, looked up, chain 2 of 2) above
Target sequence in this assay (P19785 whole entry, looked up): as the sequence (P19785 whole entry, looked up, chain 1 of 2) above

MCF7 [20] = assay: Effect on [3H]thymidine incorporation into estrogen receptor positive MCF-7 human breast cancer cells at 5x10E-6M (control = 28.2+/-3.0); assay type: functional; how it was run: as §2
[21] = molecular target: T1, Estrogen receptor (Mus musculus); assay: Anti-uterotrophic effect in mice as relative uterine weight(mg) at 15 ug; assay type: functional; how it was run: as §6
Target sequence in this assay (O08537 whole entry, looked up): as the sequence (O08537 whole entry, looked up, chain 2 of 2) above
Target sequence in this assay (P19785 whole entry, looked up): as the sequence (P19785 whole entry, looked up, chain 1 of 2) above

[22] = molecular target: T1, Estrogen receptor (Mus musculus); assay: Uterotrophic effect in mice as relative uterine weight(mg) at 15 ug (control = 12.3+/-3.7); assay type: functional, tissue-based; how it was run: as §3
Target sequence in this assay (O08537 whole entry, looked up): as the sequence (O08537 whole entry, looked up, chain 2 of 2) above
Target sequence in this assay (P19785 whole entry, looked up): as the sequence (P19785 whole entry, looked up, chain 1 of 2) above

[23] = molecular target: T1, Estrogen receptor (Mus musculus); assay: Anti-uterotrophic effect in hormone-dependent transplant MXT bearing mice as relative uterine weight in treated and control mice at 20 mg (control=100+/-24); assay type: functional
Target sequence in this assay (P19785 whole entry, looked up, chain 1 of 2): as above
Target sequence in this assay (O08537 whole entry, looked up, chain 2 of 2): as the sequence (O08537 whole entry, looked up, chain 2 of 2) above

MCF7 [24] = assay: Effect on [3H]thymidine incorporation into estrogen receptor positive MCF-7 human breast cancer cells at 5x10E-7M (control=48.6+/-3.6); assay type: functional, cell-based; how it was run: as §2
MCF7 [25] = assay: Effect on Estrogen receptor positive MCF-7 human breast cancer cell proliferation at 5x10E-7M (control = 62.7+/-8.8); assay type: functional; how it was run: as §1
Mus musculus [26] = species: Mus musculus; assay: Antitumor activity in hormone-dependent transplant MXT mammary tumor bearing mice at 20 mg (control=197+/-130); assay type: functional, organism-based
MCF7 [27] = assay: Effect on Estrogen receptor positive MCF-7 human breast cancer cell proliferation at 5x10E-6M (control = 62.7+/-8.8); assay type: functional; how it was run: as §1
MCF7 [28] = assay: Effect on Estrogen receptor positive MCF-7 human breast cancer cell proliferation at 5x10E-7M; assay type: functional; how it was run: as §1
[29] = molecular target: T1, Estrogen receptor (Mus musculus); assay: Uterotrophic effect in mice as relative uterine weight(mg) at 25 ug (control = 14.5+/-2.1); assay type: functional, tissue-based; how it was run: as §3
Target sequence in this assay (P19785 whole entry, looked up, chain 1 of 2): as the sequence (P19785 whole entry, looked up, chain 1 of 2) above
Target sequence in this assay (O08537 whole entry, looked up, chain 2 of 2): as the sequence (O08537 whole entry, looked up, chain 2 of 2) above

MCF7 [30] = assay: Effect on [3H]thymidine incorporation into estrogen receptor positive MCF-7 human breast cancer cells at 1x10E-6M (control = 48.6+/-3.6); assay type: functional; how it was run: as §5
[31] = molecular target: T1, Estrogen receptor (Mus musculus); assay: Uterotrophic effect in mice as relative uterine weight(mg) at 250 ug (control = 14.5+/-2.1); assay type: functional, tissue-based; how it was run: as §3
MCF7 [32] = assay: Effect on Estrogen receptor positive MCF-7 human breast cancer cell proliferation at 1x10E-6M (control = 62.7+/-8.8); assay type: functional; how it was run: as §1
Mus musculus [33] = species: Mus musculus; assay: Relative tumor weight in treated compared to control mice bearing hormone-dependent transplanted MXT mammary tumors at 20 mg; assay type: functional, organism-based
MCF7 [34] = assay: Effect on [3H]thymidine incorporation into estrogen receptor positive MCF-7 human breast cancer cells at 5x10E-6M (control = 48.6+/-3.6); assay type: functional; how it was run: as §2
Mus musculus [35] = species: Mus musculus; assay: Anti-tumor activity in hormone-dependent transplant MXT mammary tumor bearing mice at 8.8 mg (control=388+/-269); assay type: functional
Mus musculus [36] = species: Mus musculus; assay: Relative tumor weight in treated compared to control mice bearing hormone-dependent transplanted MXT mammary tumors at 8.8mg; assay type: functional

Question: What does the source list for “[5-hydroxy-3-methyl-2-(4-hydroxyphenyl)-1-[omega-[(2-pyridylmethyl)amino]butyl]indole]dichloroplatinum (II) complex”?
Answer: Cell no/dish (MCF7 [1]): 554000; T/C (MCF7 [2]): 68%; Relative uterus weight [3]: 14.8 mg; T/C (MCF7 [4]): 79%; inhibition [5]: 5%; T/C (MCF7 [6]): 88%; T/C (MCF7 [7]): 89%; Cell no/dish (MCF7 [8]): 489000; Relative uterus weight [9]: 21.5 mg; Relative uterus weight [10]: 51.8 mg; Activity (MCF7 [11]): 38400; Activity (MCF7 [12]): 29500

Question: With `Cc1c(-c2ccc(O)cc2)n(CCCCCNCc2ccccn2)c2ccc(O)cc12` as the compound, how does the Cell no/dish (MCF7 [13]) read?
Answer: 287000

Question: And the inhibition [14]?
Answer: 5%

Question: What about the Activity (MCF7 [15]) of the same compound?
Answer: 21600

Question: What about the Cell no/dish (MCF7 [16]) of the same compound?
Answer: 430000

Question: And the T/C (MCF7 [2])?
Answer: 67%

Question: What about the T/C (MCF7 [4]) of the same compound?
Answer: 43%

Question: What about the inhibition [17] of the same compound?
Answer: 9%

Question: And the Relative uterus weight [18]?
Answer: 44 mg

Question: What about the T/C (MCF7 [6]) of the same compound?
Answer: 76%

Question: What about the Relative uterus weight [19] of the same compound?
Answer: 13.3 mg

Question: What about the Activity (MCF7 [20]) of the same compound?
Answer: 18900

Question: What about the T/C (MCF7 [7]) of the same compound?
Answer: 64%

Question: And the Relative uterus weight [21]?
Answer: 42.6 mg

Question: What about the Relative uterus weight [22] of the same compound?
Answer: 16.4 mg

Question: Which results are given for “[5-hydroxy-2-(4-hydroxyphenyl)-1-[omega-[(2-pyridylmethyl)amino]hexyl]indole]dichloroplatinum (II) complex”?
Answer: T/C [23]: 103%; [3H] thymidine cpm/dish (MCF7 [24]): 33400; T/C (MCF7 [2]): 34%; Cell no/dish (MCF7 [25]): 482000; T/C (MCF7 [4]): 55%; Tumor weight (Mus musculus [26]): 80 mg; Cell no/dish (MCF7 [27]): 345000; T/C (MCF7 [28]): 77%; Relative uterus weight [29]: 12.7 mg; T/C (MCF7 [6]): 57%; Activity (MCF7 [30]): 27500; Relative uterus weight [31]: 16.3 mg; T/C (MCF7 [7]): 64%; Cell no/dish (MCF7 [32]): 401000; Relative uterus weight [10]: 52.7 mg; T/C (Mus musculus [33]): 40%; Activity (MCF7 [34]): 16700

Question: With `CC/C(=C(\c1ccccc1)c1ccc(OCCN(C)C)cc1)c1ccccc1` [TAMOXIFEN] as the compound, how does the Tumor weight (Mus musculus [35]) read?
Answer: 114 mg

Question: And the T/C (Mus musculus [36])?
Answer: 29%
